This note sets out measurements from ChEMBL document CHEMBL1137631, “Artemisinin-resistant mutants of Toxoplasma gondii have altered calcium homeostasis” (Antimicrob Agents Chemother, 2007).

Common to all, as to assay type: functional, organism-based
Assay [1] concerns Toxoplasma gondii. As to the kind of experiment: Antiparasitic activity against artemisinin-resistant Toxoplasma gondii KN200-6 infected in HFF cells after 72 hrs by beta-galactosidase reporter gene assay. A digest of the protocol:
(§1)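 Tachyzoites inoculated into HFF monolayers, quadruplicate wells per sample; compounds 10 nM to 100 μM for 3 days at 37°C. Monolayers lysed 10 min at 50°C (HEPES pH 8.0, Triton X-100, DTT), then phosphate buffer pH 7.3 added, chlorophenol red-β-D-galactopyranoside substrate, A570 read.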

Assay [2] has as its system Toxoplasma gondii. The assay can be described thus: Antiparasitic activity against artemisinin-resistant Toxoplasma gondii STL500-10A infected in HFF cells after 72 hrs by beta-galactosidase reporter gene assay. A digest of the protocol:
as §1
(In general: A reporter such as luciferase makes a cellular process visible.)

The test system of assay [3] is Toxoplasma gondii. As to the kind of experiment: Antiparasitic activity against Toxoplasma gondii ATCC 50839 infected in HFF cells after 72 hrs by beta-galactosidase reporter gene assay. A digest of the protocol: as §1
In assay [4] the test system is Toxoplasma gondii. The assay can be described thus: Antiparasitic activity against artemisinin-resistant Toxoplasma gondii KN200-1 infected in HFF cells after 72 hrs by beta-galactosidase reporter gene assay. A digest of the protocol: as §1
Assay [5] has as its system Toxoplasma gondii. As to the kind of experiment: Induction of […] MIC2 protein secretion in artemisinin-resistant Toxoplasma gondii STL500-10A at 10 uM treated for 10 mins by Western blot. A digest of the protocol: (§2)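 Freshly egressed parasites in DMEM/HEPES with 3% FBS, treated 10 min at 18°C (1% ethanol vehicle), then 2 min at 37°C to secrete, chilled, centrifuged at 400 × g. Supernatant and pellet resolved by 15% SDS-PAGE, Western blotted with rabbit anti-MIC2 (1:10,000) and anti-β-galactosidase (1:300) antibodies.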
A general note: Immunoblotting shows a protein as a band on a membrane.

For assay [6], the system named is Toxoplasma gondii. As to the kind of experiment: Induction of […] MIC2 protein secretion in Toxoplasma gondii ATCC 50839 at 10 uM treated for 10 mins by Western blot. A digest of the protocol:
as §2

Assay [7] concerns Toxoplasma gondii. As to the kind of experiment: Induction of […] MIC2 protein secretion in artemisinin-resistant Toxoplasma gondii KN200-6 at 10 uM treated for 10 mins by Western blot. A digest of the protocol:
as §2

Assay [8] relates to Toxoplasma gondii. As to the kind of experiment: Increase in intracellular calcium level in artemisinin-resistant Toxoplasma gondii KN200-6 at 1 uM by fura-2-AM dye based fluorimetric method. A digest of the protocol:
(§3)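 Freshly harvested tachyzoites loaded with 5.2 μM fura-2-AM in HEPES-buffered saline pH 7.4 plus 1.5% sucrose, 30 min at 26°C, washed; 2×10^7 cells/ml, room temperature, no extracellular calcium (1 mM EGTA). Excitation 340/380 nm, emission 510 nm; [Ca2+]i calibrated with Ca2+-EGTA buffers after background subtraction; three independent experiments.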
In general terms: A change in cytosolic calcium serves as a functional read-out for many receptors and channels.

The test system of assay [9] is Toxoplasma gondii. As to the kind of experiment: Increase in intracellular calcium level in Toxoplasma gondii ATCC 50839 at 1 uM by fura-2-AM dye based fluorimetric method. A digest of the protocol:
as §3

The subject of assay [10] is Toxoplasma gondii. The assay can be described thus: Increase in intracellular calcium level in artemisinin-resistant Toxoplasma gondii STL500-10A at 1 uM by fura-2-AM dye based fluorimetric method. A digest of the protocol:
as §3

The subject of assay [11] is Toxoplasma gondii. The assay can be described thus: Increase in intracellular calcium level in artemisinin-resistant Toxoplasma gondii STL500-10A at 1 uM by fura-2-AM dye based fluorimetric method in presence of extracellular calcium. A digest of the protocol:
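Freshly harvested tachyzoites loaded with 5.2 μM fura-2-AM in HEPES-buffered saline pH 7.4 plus 1.5% sucrose, 30 min at 26°C, washed; 2×10^7 cells/ml, room temperature, 1 mM extracellular CaCl2. 340/380 nm excitation ratio, 510 nm emission; [Ca2+]i calibrated with Ca2+-EGTA buffers; three independent experiments.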

The test system of assay [12] is Toxoplasma gondii. As to the kind of experiment: Induction of […] MIC2 protein secretion in artemisinin-resistant Toxoplasma gondii KN200-1 at 10 uM treated for 10 mins by Western blot. A digest of the protocol:
as §2

For assay [13], the system named is Toxoplasma gondii. As to the kind of experiment: Induction of […] MIC2 protein secretion in artemisinin-resistant Toxoplasma gondii A2.
Assay [14] concerns Toxoplasma gondii. The assay can be described thus: Increase in intracellular calcium level in artemisinin-resistant Toxoplasma gondii KN200-1 at 1 uM by fura-2-AM dye based fluorimetric method. A digest of the protocol:
as §3

Assay [15] deals with Toxoplasma gondii. As to the kind of experiment: Increase in intracellular calcium level in artemisinin-resistant Toxoplasma gondii KN200-6 at 20 uM by fura-2-AM dye based fluorimetric method. A digest of the protocol: as §3
Assay [16] relates to Toxoplasma gondii. As to the kind of experiment: Increase in intracellular calcium level in artemisinin-resistant Toxoplasma gondii KN200-1 at 20 uM by fura-2-AM dye based fluorimetric method. A digest of the protocol:
as §3

The subject of assay [17] is Toxoplasma gondii. As to the kind of experiment: Increase in intracellular calcium level in Toxoplasma gondii ATCC 50839 at 20 uM by fura-2-AM dye based fluorimetric method. A digest of the protocol:
as §3

In assay [18] the test system is Toxoplasma gondii. The assay can be described thus: Increase in intracellular calcium level in artemisinin-resistant Toxoplasma gondii STL500-10A at 20 uM by fura-2-AM dye based fluorimetric method. A digest of the protocol:
as §3

Where [19] appears, read: Toxoplasma gondii, ATCC 50839, HFF, 72 h, read-out: EC50.
Where [20] appears, read: Toxoplasma gondii, KN200-6, HFF, 72 h, read-out: EC50.
[21] abbreviates: Toxoplasma gondii, STL500-10A, HFF, 72 h, read-out: EC50.
The mark [22] stands for this setting: Toxoplasma gondii, KN200-1, HFF, 72 h, read-out: EC50.

Activity calls are given as the source filed them. No cut-off for these calls is given here.

Usually EC50 stands for the concentration needed to bring the measured effect to its halfway point. In the case of `C[C@@H]1CC[C@H]2[C@@H](C)C(=O)O[C@@H]3O[C@@]4(C)CC[C@@H]1[C@]32O4` [DEOXYARTEMISININ], the 50% effective concentration (EC50) entry in the assay with Toxoplasma gondii [1] (hff), with Toxoplasma gondii [2] (hff), in the assay on Toxoplasma gondii [3] (hff) and in the assay on Toxoplasma gondii [4] (hff) was “Not Active” each time.
Turning to `C[C@H]1[C@H](N2CCS(=O)(=O)CC2)O[C@@H]2O[C@@]3(C)CC[C@H]4[C@H](C)CC[C@@H]1[C@@]24OO3` [ARTEMIFONE], the EC50 in the assay with Toxoplasma gondii [3] (setting [19]) came out at 30 nM.
Take `C/C=C(/C)C(=O)O[C@H]1C(C)=C2[C@H]([C@@H]1OC(=O)CCCCCCC)[C@@](C)(OC(C)=O)C[C@H](OC(=O)CCC)[C@@]1(O)[C@H]2OC(=O)[C@@]1(C)O`: the result in the assay on Toxoplasma gondii [5], in the assay on Toxoplasma gondii [6], with Toxoplasma gondii [7], with Toxoplasma gondii [8], in the assay with Toxoplasma gondii [9] and with Toxoplasma gondii [10] was Active. The result in the assay with Toxoplasma gondii [11], in the assay with Toxoplasma gondii [12], in the assay on Toxoplasma gondii [13] and in the assay on Toxoplasma gondii [14] was Active.
As usually defined, the EC90 is the point of the concentration-response curve where the effect stands at 90%. A lower EC90 goes with greater potency. `C[C@@H]1CC[C@H]2[C@@H](C)C(=O)O[C@@H]3O[C@@]4(C)CC[C@@H]1[C@]32OO4` [ARTEMISININ]: the outcome in the assay with Toxoplasma gondii [15], with Toxoplasma gondii [16], with Toxoplasma gondii [17] and in the assay on Toxoplasma gondii [18] was Active. Further, the concentration for an effect of 90% (EC90) was 8550 nM with Toxoplasma gondii [1] (Toxoplasma gondii, KN200-6, HFF, 72 h); 4770 nM in the assay on Toxoplasma gondii [2] (Toxoplasma gondii, STL500-10A, HFF, 72 h); 1240 nM in the assay on Toxoplasma gondii [3] (Toxoplasma gondii, ATCC 50839, HFF, 72 h); 6850 nM with Toxoplasma gondii [4] (Toxoplasma gondii, KN200-1, HFF, 72 h). Further, the EC50 in the assay with Toxoplasma gondii [1] (setting [20]) stood at 1510 nM; in the assay on Toxoplasma gondii [2] (setting [21]) it was 1800 nM; in the assay on Toxoplasma gondii [3] (setting [19]), 800 nM; in the assay on Toxoplasma gondii [4] (setting [22]), 1730 nM. Further, the result in the assay on Toxoplasma gondii [13] was inactive.
`O=c1[nH]c(=O)n([C@H]2C[C@H](O)[C@@H](CO)O2)cc1F` [FLOXURIDINE]: the concentration giving a half-maximal response (EC50) in the assay on Toxoplasma gondii [1] (setting [20]) worked out at 1190 nM; with Toxoplasma gondii [2] (setting [21]), 960 nM; in the assay on Toxoplasma gondii [3] (setting [19]), 910 nM; in the assay on Toxoplasma gondii [4] (setting [22]), 1130 nM.
The matching figures for `CCc1nc(N)nc(N)c1-c1ccc(Cl)cc1` [PYRIMETHAMINE]: 270 nM, 240 nM, 210 nM and 290 nM.
As for `C[C@@H]1CC[C@H]2[C@H](C)CO[C@@H]3O[C@@]4(C)CC[C@@H]1[C@]32OO4` [9-EPI-10-DEOXOARTEMISININ], the concentration giving a half-maximal response (EC50) entry in the assay on Toxoplasma gondii [1] (hff), in the assay on Toxoplasma gondii [2] (hff) and with Toxoplasma gondii [4] (hff) was “Active” in each case.
